One may read the IC50 as the point on the concentration scale where inhibition reaches its midpoint. A higher IC50 goes with weaker potency.

Consider nine compounds from publication PMC6142410 (Current Drug Discovery Technologies, 2018).

Assay [1] has as its system human plasma prothrombin time. In words: Human plasma prothrombin time. Format: biochemical. To be noted: concentration that doubled the prothrombin time in human plasma; Thromborel S. The essentials:
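KM-2 control plasma mixed with test compound solution and incubated 1 min at 37°C. Clotting triggered with thromboplastin (ISI=1) and time read on a coagulometer. The concentration doubling PT was estimated by regression from dose-response curves.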

Assay [2] addresses human FXa (Homo sapiens, UniProt P00742). Briefly: Factor Xa inhibition, chromogenic substrate assay. In kind it is biochemical. A digest of the protocol:
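Human FXa (0.0625 U/mL) and test compound in aqueous 5% (v/v) DMSO mixed in Tris-BSA buffer (0.2 M NaCl, 0.1 M Tris, 0.2% BSA, pH 7.4). Chromogenic substrate added to start the reaction, then 10 s stirring. OD at 405 nm followed over time against a DMSO-only reference. Inhibition = 1 − OD(inhibitor)/OD(reference). IC50 derived from the concentration dependence.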

human FXa, sequence (P00742 235-488 limits assumed): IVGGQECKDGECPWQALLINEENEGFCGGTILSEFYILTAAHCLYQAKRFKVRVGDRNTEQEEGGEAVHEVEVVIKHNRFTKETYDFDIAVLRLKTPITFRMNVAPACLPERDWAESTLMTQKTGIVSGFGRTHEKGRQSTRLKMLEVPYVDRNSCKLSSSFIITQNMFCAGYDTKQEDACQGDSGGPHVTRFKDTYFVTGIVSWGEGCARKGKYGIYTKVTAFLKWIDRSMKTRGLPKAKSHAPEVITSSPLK
human FXa, sequence (P00742 41-179 partner limits assumed): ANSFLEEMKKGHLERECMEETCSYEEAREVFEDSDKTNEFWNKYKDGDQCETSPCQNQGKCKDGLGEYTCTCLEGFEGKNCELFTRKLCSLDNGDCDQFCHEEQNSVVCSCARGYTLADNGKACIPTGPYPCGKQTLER

On to `CNC(=O)N(C)c1ccc(C(=O)Nc2ccc(C)cc2C(=O)Nc2ccc(Cl)cn2)cc1` [Compound 117, N-(5-chloropyridin-2-yl)-5-methyl-2-[(4-{methyl[(methylamino)carbonyl]amino}benzoyl)amino]benzamide], for which, in assay [1], the PTx2 amounted to 2.0 ± 0.4 µM. In assay [2], this compound yielded an IC50 of 0.15 ± 0.03 nM.

Consider `CC(=N)N(C)c1ccc(C(=O)Nc2ccc(C)cc2C(=O)Nc2ccc(Cl)cn2)c(F)c1` [Compound 302, N-(2-{[(5-chloropyridin-2-yl)amino]carbon-yl}-4-methylphenyl)-4-[ethanimidoyl(methyl)amino]-2-fluorobenzamide], for which the PTx2 in assay [1] amounted to 0.09 ± 0.02 µM. The compound also returned an IC50 in assay [2] of 0.8 ± 0.2 nM.

Compound `CC(=N)N(C)c1ccc(C(=O)Nc2ccc(Cl)cc2C(=O)Nc2ccc(Cl)cn2)c(F)c1` [Compound 303, N-(4-chloro-2-{[(5-chloropyridin-2-yl)amino]carbonyl}phenyl)-4-[ethanimidoyl (methyl)amino]-2-fluorobenzamide] showed a PTx2 in assay [1] of 0.09 ± 0.02 µM. This compound came in with an IC50 in assay [2] of 1 ± 0.2 nM.

Compound `CC(=N)N(C)c1ccc(C(=O)Nc2ccc(C)cc2C(=O)Nc2ccc(Cl)cc2)cc1` [Compound 304, N-(4-chlorophenyl)-2-({4-[ethanimidoyl (methyl)amino]benzoyl}amino)-5-methylbenzamide] yielded a PTx2 in assay [1] above 30 µM. The compound also came in with an IC50 in assay [2] of 1 ± 0.2 nM.

For `COc1cc(N(C)C(C)=N)ccc1C(=O)Nc1ccc(C)cc1C(=O)Nc1ccc(Cl)cn1` [Compound 307, N-(2-{[(5-chloropyridin-2-yl)amino]carbonyl}-4-methylphenyl)-4-[ethanimidoyl(methyl)amino]-2-methoxybenzamide], in assay [1], the PTx2 worked out at 2.0 ± 0.4 µM. The IC50 in assay [2] amounted to 1 ± 0.2 nM.

As to `CC(=N)N(C)c1ccc(C(=O)Nc2ccccc2C(=O)Nc2ccc(Cl)cn2)cc1` [Compound 310, N-(5-chloropyridin-2-yl)-2-({4-[ethanimidoyl (methyl)amino]benzoyl}amino)benzamide], the PTx2 in assay [1] is 0.50 ± 0.12 µM. Also, in assay [2], the IC50 worked out at 2 ± 0.2 nM.

Compound `CNC(=O)N(C)c1ccc(C(=O)Nc2ccc(C)cc2C(=O)Nc2ccc(Cl)cc2)cc1` [Compound 311, N-(4-chlorophenyl)-5-methyl-2-[(4-{methyl [(methylamino)carbonyl]amino}benzoyl)amino]benzamide] displayed a PTx2 in assay [1] above 30 µM. The IC50 in assay [2] was 2 ± 0.3 nM.

The compound `CNC(=O)N(C)c1ccc(C(=O)Nc2ccc(C)cc2C(=O)Nc2ccc(C)cc2)cc1` [Compound 312, 5-methyl-2-[(4-{methyl[(methylamino)carbonyl]amino}benzoyl)amino]-N-(4-methyl-phenyl)benzamide] displayed a PTx2 in assay [1] of 3.0 ± 0.6 µM. The midpoint of inhibition in assay [2], the IC50, lay at 0.15 ± 0.03 nM.

`CNC(=O)N(C)c1ccc(C(=O)Nc2ccccc2C(=O)Nc2ccc(Cl)cn2)cc1` [Compound 317, N-(5-chloropyridin-2-yl)-2-[(4-{methyl[ (methylamino)carbonyl]amino}benzoyl)amino]benzamide] came in with a PTx2 in assay [1] of 3.0 ± 0.6 µM. Besides, half-maximal inhibition in assay [2] (IC50) was put at 0.25 ± 0.05 nM.
